Laboratory results reported in paper PMC10246735 (European journal of medicinal chemistry, 2023).

How the values were obtained:
[1] = system: LNCaP (AR+) androgen-sensitive human prostate adenocarcinoma cells; assay: MTT antiproliferative activity assay on LNCaP cells; type: cell-based
[2] = system: PC3 (AR−) androgen-insensitive human prostate adenocarcinoma cells; assay: MTT antiproliferative activity assay on PC3 cells; type: cell-based; conditions: 48 h, read-out: IC50 (concentration of drug inhibiting cell growth by 50%), PC3 (AR−)
[3] = target: recombinant CYP3A4 (Homo sapiens, UniProt P08684); assay: Equilibrium spectral titration of recombinant CYP3A4; type: binding; conditions: for high spin content: estimated at the end of equilibrium titrations relative to azamulin-bound CYP3A4 (100% high-spin conversion); for Kd: read-out: S50, ligand concentration at half-saturation (equivalent to Kd), 0.1 M phosphate buffer, pH 7.4; for Kd / nH, Hill coefficient: sigmoidal fittings to titration plots, mean of three ± SD
Method in brief: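 Codon-optimized full-length human CYP3A4 (1.5–2 μM) in 0.1 M phosphate buffer, pH 7.4, with 20% glycerol and 1 mM dithiothreitol, at ambient temperature. DMSO-dissolved ligand added in small aliquots (final solvent <2%). Titration plots were built from difference absorbance spectra. Sigmoidal fits gave S50 (half-saturation ligand concentration, equivalent to Kd) and Hill coefficient; hyperbolic fits gave Kd.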

Sequence of recombinant CYP3A4 (P08684 whole entry): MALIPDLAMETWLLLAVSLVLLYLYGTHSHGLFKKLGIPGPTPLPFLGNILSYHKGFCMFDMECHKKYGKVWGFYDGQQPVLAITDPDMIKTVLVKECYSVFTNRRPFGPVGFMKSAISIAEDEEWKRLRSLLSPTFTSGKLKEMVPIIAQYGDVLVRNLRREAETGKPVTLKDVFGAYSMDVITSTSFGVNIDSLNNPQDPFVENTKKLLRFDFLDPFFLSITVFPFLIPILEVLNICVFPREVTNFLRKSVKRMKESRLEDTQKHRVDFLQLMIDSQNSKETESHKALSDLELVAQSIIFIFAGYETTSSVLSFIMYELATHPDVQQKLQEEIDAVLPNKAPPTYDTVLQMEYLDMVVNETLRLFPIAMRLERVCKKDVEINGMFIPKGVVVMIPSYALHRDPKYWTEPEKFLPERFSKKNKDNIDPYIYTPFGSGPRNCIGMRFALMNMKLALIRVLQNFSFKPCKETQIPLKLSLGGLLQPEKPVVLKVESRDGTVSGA

Structure (SMILES)	high spin content [3]	Kd [3]	nH, Hill coefficient [3]	also measured
CC(=O)O[C@]1(C(C)=O)CC[C@H]2[C@@H]3C=C(Cl)C4=CC(=O)[C@@H]5C[C@@H]5[C@]4(C)[C@H]3CC[C@@]21C [CPA, cyproterone acetate, reference compound]	–	–	–	IC50 ([1]; Homo sapiens, LNCaP/AR, 48 h, read-out: IC50 (concentration of drug inhibiting cell growth by 50%), LNCaP (AR+)): 40.7 µM; IC50 [2]: 84.3 µM
C=CC[C@]1(O)CC[C@H]2[C@@H]3CCC4=CC(=O)CC[C@]4(C)[C@H]3CC[C@@]21C [Compound 10, 17α-allyl-androst-4-en-3-one-17β-ol]	70 ± 2%	22 ± 4 µM	1.52 ± 0.02	–
C[C@]12CCC(=O)C=C1CC[C@@H]1[C@@H]2CC[C@@]2(C)[C@H]1CC[C@@]2(O)C/C=C/C[C@]1(O)CC[C@H]2[C@@H]3CCC4=CC(=O)CC[C@]4(C)[C@H]3CC[C@@]21C [Compound 11, ((E)-17,17’-(but-2-ene-1,4-diyl))bis(androst-4-en-3-one-17β-ol)]	92 ± 4%	–	–	fold more potent than the reference drug CPA ([1]; LNCaP (AR+) cells, ratio of IC50): ~ 3.5 times; fold more potent on AR+ LNCaP than AR− PC3 cells ([1]; ratio of IC50 PC3 / LNCaP): ~ 3.7 times; fold higher affinity for CYP3A4 compared to 15 ([3]; ratio of Kd): 40 fold
C=CC[C@]1(O)CC[C@H]2[C@@H]3CC[C@H]4CC(=O)CC[C@]4(C)[C@H]3CC[C@@]21C [Compound 14, 17α-allyl-androst-3-one-17β-ol]	71 ± 3%	17 ± 2 µM	1.76 ± 0.06	–
C[C@]12CCC(=O)C[C@@H]1CC[C@@H]1[C@@H]2CC[C@@]2(C)[C@H]1CC[C@@]2(O)C/C=C/C[C@]1(O)CC[C@H]2[C@@H]3CC[C@H]4CC(=O)CC[C@]4(C)[C@H]3CC[C@@]21C [Compound 15, ((E)-17,17’-(but-2-ene-1,4-diyl))bis(androst-3-one-17β-ol)]	33 ± 3%	–	–	–
